Measured values reported in ChEMBL document CHEMBL3734666, “Lipophilic vancomycin aglycon dimer with high activity against vancomycin-resistant bacteria” (2015).
Values after ≈ are worked out from the molar mass of the structure shown. Active and inactive are the calls of the source. The rule behind the calls is not given here.

Experiments:
Staphylococcus aureus [1] = assay: Bacteriostatic activity against methicillin-resistant Staphylococcus aureus ATCC 33591 at 2 to 4 uM measured within 6 hrs; format: functional, organism-based
Staphylococcus aureus [2] = assay: Bacteriostatic activity against methicillin-resistant Staphylococcus aureus ATCC 33591 at 2 to 4 uM measured after 6 hrs; format: functional, organism-based
Staphylococcus aureus [3] = assay: Antibacterial activity against methicillin-resistant Staphylococcus aureus ATCC 33591 infected in human whole blood assessed as bacterial burden at 4 uM after 3 hrs (reference value: 7.0 log10 CFU/ml); format: functional
Staphylococcus aureus [4] = assay: Antibacterial activity against methicillin-sensitive Staphylococcus aureus after 24 hrs by broth micro dilution assay; format: functional
Summary of the method: (§1)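 MIC read against vancomycin-sensitive staphylococci (MSSA, MRSA) and enterococci (VSE), plus vancomycin-resistant staphylococci (VISA) and enterococci (VRE).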

Staphylococcus aureus [5] = assay: Antibacterial activity against methicillin-resistant Staphylococcus aureus ATCC 33591 after 24 hrs by broth micro dilution assay; format: functional; conditions: ATCC 33591, 24 h; summary of the method: as §1
Enterococcus faecium [6] = assay: Antibacterial activity against vancomycin-sensitive Enterococcus faecium after 24 hrs by broth micro dilution assay; format: functional
Staphylococcus aureus [7] = assay: Antibacterial activity against vancomycin-intermediate-resistant Staphylococcus aureus […] after 24 hrs by broth micro dilution assay; format: functional; summary of the method: as §1
Enterococcus faecium [8] = assay: Antibacterial activity against vancomycin-resistant Enterococcus faecium ATCC 51559 after 24 hrs by broth micro dilution assay; format: functional; conditions: ATCC 51559, 24 h; summary of the method: as §1
[9] = Binding affinity to N,N'-diacetyl-Lys-D-Ala-D-Ala (unknown origin) by UV-difference spectroscopy
Summary of the method: (§2)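 Binding constants (Ka) measured by UV-difference spectroscopy with the model ligands N,N′-diacetyl-Lys-D-Ala-D-Ala (sensitive) and N,N′-diacetyl-Lys-D-Ala-D-Lac (resistant).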

[10] = Binding affinity to N,N'-diacetyl-Lys-D-Ala-D-Lac (unknown origin) by UV-difference spectroscopy; summary of the method: as §2
Staphylococcus aureus [11] = assay: Antibacterial activity against methicillin-resistant Staphylococcus aureus ATCC 33591 infected in human whole blood assessed as bacterial burden at 2 uM after 3 hrs (reference value: 7.0 log10 CFU/ml); format: functional
Enterococcus faecium [12] = assay: Inhibition of peptidoglycan biosynthesis in vancomycin-resistant Enterococcus faecium ATCC 51559 assessed as accumulation of UDP-MurNAc-pp at 5 uM after 60 mins by mass spectrometric analysis; format: functional, organism-based
Staphylococcus aureus [13] = assay: Bactericidal activity against methicillin-resistant Staphylococcus aureus ATCC 33591 assessed as reduction in bacterial burden at 4 uM measured within 3 hrs by time-kill assay; format: functional
Summary of the method: (§3)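 Time-kill assay on MRSA starting near 8log₁₀ CFU/mL, with compound at 2 and 4 µM. Viable counts were taken over 24 h, including a 3 h point, with a detection limit of <50 CFU/mL.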

Staphylococcus aureus [14] = assay: Bactericidal activity against methicillin-resistant Staphylococcus aureus ATCC 33591 assessed as reduction in bacterial burden at 4 uM measured within 24 hrs by time-kill assay; format: functional, organism-based; summary of the method: as §3

SMILES	Activity (Staphylococcus aureus [1])	Activity (Staphylococcus aureus [2])	Activity (Staphylococcus aureus [3]) [log10CFU/ml]	MIC (Staphylococcus aureus [4]) [µM]	MIC (Staphylococcus aureus [5]) [µM]	MIC (Enterococcus faecium [6]) [µM]	MIC (Staphylococcus aureus [7]) [µM]	MIC (Enterococcus faecium [8]) [µM]	Ka [9] [×10⁵ /M]	Ka [10]	Activity (Staphylococcus aureus [11]) [log10CFU/ml]	inhibition (Enterococcus faecium [12])	Activity (Staphylococcus aureus [13]) [log10CFU/ml]	Activity (Staphylococcus aureus [14])
CN[C@@H](CC(C)C)C(=O)N[C@H]1C(=O)N[C@@H](CC(N)=O)C(=O)N[C@H]2C(=O)N[C@H]3C(=O)N[C@H](C(=O)N[C@@H](C(=O)O)c4cc(O)cc(O)c4-c4cc3ccc4O)[C@H](O)c3ccc(c(Cl)c3)Oc3cc2cc(c3O[C@H]2O[C@@H](CO)[C@H](O)[C@@H](O)[C@@H]2O[C@@H]2C[C@@](C)(N)[C@@H](O)[C@@H](C)O2)Oc2ccc(cc2Cl)[C@H]1O	Active	inactive	1	0.6 (≈ 0.87 µg/mL)	0.7 (≈ 1.01 µg/mL)	0.6 (≈ 0.87 µg/mL)	13 (≈ 18.8 µg/mL)	750 (≈ 1090 µg/mL)	1	5 ×10² /M				
CN[C@H](CC(C)C)C(=O)N[C@H]1C(=O)N[C@@H](CC(N)=O)C(=O)N[C@H]2C(=O)N[C@H]3C(=O)N[C@H](C(=O)N[C@H](C(=O)O)c4cc(O)cc(O)c4-c4cc3ccc4O)[C@H](O)c3ccc(c(Cl)c3)Oc3cc2cc(c3O)Oc2ccc(cc2Cl)[C@H]1O [VANCOMYCIN AGLYCON]				1 (≈ 1.14 µg/mL)	1 (≈ 1.14 µg/mL)	1.8 (≈ 2.06 µg/mL)	4 (≈ 4.58 µg/mL)	> 100						
CCCCCCCCN(CCCNC(=O)[C@H]1NC(=O)[C@@H]2NC(=O)[C@@H](NC(=O)[C@H]3NC(=O)[C@@H](CC(N)=O)NC(=O)[C@@H](NC(=O)[C@@H](CC(C)C)NC)[C@@H](O)c4ccc(c(Cl)c4)Oc4cc3cc(c4O)Oc3ccc(cc3Cl)[C@@H]2O)c2ccc(O)c(c2)-c2c(O)cc(O)cc21)CCCNC(=O)[C@@H]1NC(=O)[C@H]2NC(=O)[C@H](NC(=O)[C@@H]3NC(=O)[C@H](CC(N)=O)NC(=O)[C@H](NC(=O)[C@@H](CC(C)C)NC)[C@H](O)c4ccc(c(Cl)c4)Oc4cc3cc(c4O)Oc3ccc(cc3Cl)[C@H]2O)c2ccc(O)c(c2)-c2c(O)cc(O)cc21				0.6 (≈ 1.5 µg/mL)	0.6 (≈ 1.5 µg/mL)	0.5 (≈ 1.25 µg/mL)	0.6 (≈ 1.5 µg/mL)	2.5 (≈ 6.24 µg/mL)	1	5.7 ×10³ /M	4.5	Active	3	Active
CN[C@H](CC(C)C)C(=O)N[C@H]1C(=O)N[C@@H](CC(N)=O)C(=O)N[C@H]2C(=O)N[C@H]3C(=O)N[C@H](C(=O)N[C@H](C(=O)NCCCCCCCCNC(=O)C(F)(F)F)c4cc(O)cc(O)c4-c4cc3ccc4O)[C@H](O)c3ccc(c(Cl)c3)Oc3cc2cc(c3O)Oc2ccc(cc2Cl)[C@H]1O				1 (≈ 1.37 µg/mL)	2 (≈ 2.73 µg/mL)	0.6 (≈ 0.82 µg/mL)	0.6 (≈ 0.82 µg/mL)	30.5 (≈ 41.7 µg/mL)						
CN[C@H](CC(C)C)C(=O)N[C@H]1C(=O)N[C@@H](CC(N)=O)C(=O)N[C@H]2C(=O)N[C@H]3C(=O)N[C@H](C(=O)N[C@H](C(=O)NCCC[N+](C)(C)CCCCCCCC[N+](C)(C)CCCNC(=O)C(F)(F)F)c4cc(O)cc(O)c4-c4cc3ccc4O)[C@H](O)c3ccc(c(Cl)c3)Oc3cc2cc(c3O)Oc2ccc(cc2Cl)[C@H]1O				1	1	0.2	0.5	> 100						
CN[C@H](CC(C)C)C(=O)N[C@@H]1C(=O)N[C@H](CC(N)=O)C(=O)N[C@@H]2C(=O)N[C@@H]3C(=O)N[C@@H](C(=O)N[C@H](C(=O)NCCCCCCCCNC(=O)[C@H]4NC(=O)[C@@H]5NC(=O)[C@@H](NC(=O)[C@H]6NC(=O)[C@@H](CC(N)=O)NC(=O)[C@@H](NC(=O)[C@@H](CC(C)C)NC)[C@@H](O)c7ccc(c(Cl)c7)Oc7cc6cc(c7O)Oc6ccc(cc6Cl)[C@@H]5O)c5ccc(O)c(c5)-c5c(O)cc(O)cc54)c4cc(O)cc(O)c4-c4cc3ccc4O)[C@@H](O)c3ccc(c(Cl)c3)Oc3cc2cc(c3O)Oc2ccc(cc2Cl)[C@@H]1O				0.8 (≈ 1.92 µg/mL)	0.6 (≈ 1.44 µg/mL)	0.6 (≈ 1.44 µg/mL)	0.2 (≈ 0.479 µg/mL)	25.8 (≈ 61.8 µg/mL)						
CN[C@H](CC(C)C)C(=O)N[C@@H]1C(=O)N[C@H](CC(N)=O)C(=O)N[C@@H]2C(=O)N[C@@H]3C(=O)N[C@@H](C(=O)N[C@H](C(=O)NCCC[N+](C)(C)CCCCCCCC[N+](C)(C)CCCNC(=O)[C@H]4NC(=O)[C@@H]5NC(=O)[C@@H](NC(=O)[C@H]6NC(=O)[C@@H](CC(N)=O)NC(=O)[C@@H](NC(=O)[C@@H](CC(C)C)NC)[C@@H](O)c7ccc(c(Cl)c7)Oc7cc6cc(c7O)Oc6ccc(cc6Cl)[C@@H]5O)c5ccc(O)c(c5)-c5c(O)cc(O)cc54)c4cc(O)cc(O)c4-c4cc3ccc4O)[C@@H](O)c3ccc(c(Cl)c3)Oc3cc2cc(c3O)Oc2ccc(cc2Cl)[C@@H]1O				0.2	0.3	0.05	0.1	48						
CCCCCCCCN(CCCNC(=O)[C@H]1NC(=O)[C@H]2NC(=O)[C@H](NC(=O)[C@@H]3NC(=O)[C@H](CC(N)=O)NC(=O)[C@H](NC(=O)[C@@H](CC(C)C)NC)[C@H](O)c4ccc(c(Cl)c4)Oc4cc3cc(c4O)Oc3ccc(cc3Cl)[C@H]2O)c2ccc(O)c(c2)-c2c(O)cc(O)cc21)CCCNC(=O)C(F)(F)F				0.8 (≈ 1.17 µg/mL)	1 (≈ 1.47 µg/mL)	0.4 (≈ 0.586 µg/mL)	0.8 (≈ 1.17 µg/mL)	6.5 (≈ 9.52 µg/mL)						
